Results taken from article PMC4592802 (Journal of immunology (Baltimore, Md. : 1950), 2015).

Legend:
[1] = tested on: 3.L2 TCR on CD8^+ 3.L2 T cells; test: BFP force-clamp bond lifetime assay, CD8+ 3.L2 T cells; assay type: binding, mouse; conditions: for Bond lifetime versus force / Bond type under force: force-clamp, 5-40 pN, CD8+ 3.L2 T cells; for Bond type under force: >300 lifetime events per ligand; for Force at maximum ratio of bond lifetime of Hb to that of the peptide: ratio bond lifetime Hb/peptide vs force (Fig. 6B)
Procedure, shortened: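 Biomembrane force probe force-clamp used beads carrying streptavidin-maleimide and subsaturating biotinylated pMHC-II. Each bond was loaded to a preset force and held constant until it dissociated. pMHC density was adjusted to keep adhesion frequency <20%, for […] single bonds. >300 lifetimes per ligand were taken over 5-40pN, in 5-7 bins. The Hb/peptide lifetime ratio was calculated from the force versus lifetime data.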

3.L2 TCR T-cell response = conditions: relative activity of well-characterized ligands; ref [6], [36]; cited from earlier work
3.L2 TCR = conditions: 3D SPR; ref [6]; cited from earlier work
[2] = tested on: 3.L2 TCR on CD4^+ 3.L2 T cells; test: Micropipette adhesion frequency assay, CD4+ 3.L2 T cells; assay type: binding, mouse; conditions: T cells treated with anti-CD4 GK1.5, 20 μg/ml
Procedure, shortened: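 T cells were incubated 30min at 4°C with 20μg/ml anti-CD4 GK1.5, then tested with the same antibody present. Micropipette contacts were made with pMHC-coated RBCs, and adhesion frequency counted from 50 contacts per cell pair over a range of contact times. A least-squares fit to the probabilistic kinetic equation, using measured TCR and pMHC densities, gave AcKa and koff. On-rate = AcKa × koff.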

3.L2 TCR on T cells = test: Thermal fluctuation assay; assay type: binding, mouse; conditions: T cells treated with anti-CD4 GK1.5; zero force
Procedure, shortened: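 Cells were pretreated 30min at 4°C with 20μg/ml anti-CD4 GK1.5, and the antibody was kept in the chamber during measurement. A biomembrane force probe bead bearing subsaturating biotinylated pMHC-II contacted the T cell. Bond lifetime ran from reduction to resumption of bead thermal fluctuations. koff was taken from the negative slope of ln(events with lifetime > t_b) versus t_b.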

[3] = biological target: CD4 (mouse (endogenous in 3.L2 transgenic mouse T cells)) (UniProt P06332); test: micropipette adhesion frequency assay
UniProt P06332, sequence (P06332 27-457): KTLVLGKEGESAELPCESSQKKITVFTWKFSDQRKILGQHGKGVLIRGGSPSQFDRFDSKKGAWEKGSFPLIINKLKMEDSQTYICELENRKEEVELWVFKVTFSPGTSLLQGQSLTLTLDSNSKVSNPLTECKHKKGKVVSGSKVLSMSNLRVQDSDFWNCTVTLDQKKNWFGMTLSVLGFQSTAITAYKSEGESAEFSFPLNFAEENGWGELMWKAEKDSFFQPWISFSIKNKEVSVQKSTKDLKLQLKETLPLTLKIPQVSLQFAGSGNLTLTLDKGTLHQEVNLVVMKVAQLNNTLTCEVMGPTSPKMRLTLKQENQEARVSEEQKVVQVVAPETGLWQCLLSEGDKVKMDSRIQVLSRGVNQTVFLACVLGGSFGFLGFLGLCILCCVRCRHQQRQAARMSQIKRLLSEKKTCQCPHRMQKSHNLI

CD4 on 3.L2 T cells = test: Adhesion frequency assay for direct CD4 binding; parameters: species or system mouse; conditions: MCC:I-E^k at >4,000 molecules/μm^2; contact 5s; n≥3 cell pairs, 50 contacts each
Procedure, shortened: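 3.L2 T cells, negatively selected from 6–8-week mouse spleens, were brought by micropipette into repeated 5-s contacts with human RBCs. The RBCs were biotinylated, streptavidin-linked and coated with noncognate MCC:I-E^k at >4,000 molecules/μm². Site densities came from PE-antibody flow cytometry against standard beads. Adhesion was scored from RBC membrane deflection on retraction, with frequency taken from 50 contacts per cell pair.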

GKKVITAFAEGLK [A72]
Bond lifetime versus force [1]: decreases monotonically with increasing force | Bond type under force [1]: slip-only bonds | Force at maximum ratio of bond lifetime of Hb to that of the peptide [1]: 10-15 pN | Classification of Ligand (3.L2 TCR T-cell response): Weak antagonist | Detectability by SPR (earlier work) (3.L2 TCR): not previously detectable using SPR

GKKVITAFNEGLK [Hb]
Effective 2D on-rate, Ackon, with CD4 blocking ([2]; calculated as AcKa × koff): 3.16 ± 0.42 × 10^−4 μm^4s^−1 | 2D off-rate, koff (adhesion frequency assay)**, with CD4 blocking ([2]; zero force): 1.89 ± 0.31 s⁻¹ | 2D off-rate, koff (thermal fluctuation assay)*, with CD4 blocking (3.L2 TCR on T cells): 1.41 ± 0.17 s⁻¹ | Bond type under force [1]: catch-slip bonds | Classification of Ligand (3.L2 TCR T-cell response): Agonist

moth cytochrome c (MCC) peptide 88-103 bound to I-E^k (peptide-MHC)
adhesion frequency [3]: < 5%

GKKVITAFTEGLK [T72]
Bond type under force [1]: catch-slip bonds | Classification of Ligand (3.L2 TCR T-cell response): Weak agonist

GKKVITAFIEGLK [I72]
Bond lifetime versus force [1]: decreases monotonically with increasing force | Bond type under force [1]: slip-only bonds | Force at maximum ratio of bond lifetime of Hb to that of the peptide [1]: 10-15 pN | Classification of Ligand (3.L2 TCR T-cell response): Antagonist

ANERADLIAYLKQATK [MCC]
Adhesion frequency Pa, noncognate pMHC-II, very high site density (CD4 on 3.L2 T cells): < 5%
